# Test results published in ChEMBL document CHEMBL1127543, “Dual angiotensin converting enzyme/thromboxane synthase inhibitors” (J Med Chem, 1994).
# Active and inactive are the calls of the source. The calls are words filed in the database; no cut-off is given here.
# Tests used:
# Thromboxane-A synthase [1] = biological target: T1, Thromboxane-A synthase (Homo sapiens, UniProt P24557); test: Tested for 50% inhibition of thromboxane synthase (TxS) in human platelets (in vitro); Not active
# T1 sequence (P24557 whole entry): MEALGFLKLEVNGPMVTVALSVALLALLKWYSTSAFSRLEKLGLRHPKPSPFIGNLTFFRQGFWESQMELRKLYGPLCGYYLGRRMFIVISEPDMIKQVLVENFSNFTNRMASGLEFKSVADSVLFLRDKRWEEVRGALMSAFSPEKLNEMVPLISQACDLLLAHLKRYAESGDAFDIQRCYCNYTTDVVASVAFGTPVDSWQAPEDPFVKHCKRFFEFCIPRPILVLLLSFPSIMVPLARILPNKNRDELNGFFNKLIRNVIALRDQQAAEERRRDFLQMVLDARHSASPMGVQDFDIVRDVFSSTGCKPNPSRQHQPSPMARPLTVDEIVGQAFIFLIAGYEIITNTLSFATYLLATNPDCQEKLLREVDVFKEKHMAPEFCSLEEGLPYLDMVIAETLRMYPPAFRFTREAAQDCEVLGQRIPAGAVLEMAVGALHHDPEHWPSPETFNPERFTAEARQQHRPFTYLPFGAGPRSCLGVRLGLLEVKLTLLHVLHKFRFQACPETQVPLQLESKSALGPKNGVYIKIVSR
# Method in brief: (§1)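 IC50 was obtained graphically from a range of compound concentrations within the linear range of the assay. Determinations were made in duplicate and repeated once.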
# [2] = biological target: T2, Angiotensin-converting enzyme (Oryctolagus cuniculus, UniProt P12822); test: Tested for 50% inhibition of Angiotensin converting enzyme(ACE) obtained from rabbit lung (in vitro)
# T2 sequence (P12822 whole entry): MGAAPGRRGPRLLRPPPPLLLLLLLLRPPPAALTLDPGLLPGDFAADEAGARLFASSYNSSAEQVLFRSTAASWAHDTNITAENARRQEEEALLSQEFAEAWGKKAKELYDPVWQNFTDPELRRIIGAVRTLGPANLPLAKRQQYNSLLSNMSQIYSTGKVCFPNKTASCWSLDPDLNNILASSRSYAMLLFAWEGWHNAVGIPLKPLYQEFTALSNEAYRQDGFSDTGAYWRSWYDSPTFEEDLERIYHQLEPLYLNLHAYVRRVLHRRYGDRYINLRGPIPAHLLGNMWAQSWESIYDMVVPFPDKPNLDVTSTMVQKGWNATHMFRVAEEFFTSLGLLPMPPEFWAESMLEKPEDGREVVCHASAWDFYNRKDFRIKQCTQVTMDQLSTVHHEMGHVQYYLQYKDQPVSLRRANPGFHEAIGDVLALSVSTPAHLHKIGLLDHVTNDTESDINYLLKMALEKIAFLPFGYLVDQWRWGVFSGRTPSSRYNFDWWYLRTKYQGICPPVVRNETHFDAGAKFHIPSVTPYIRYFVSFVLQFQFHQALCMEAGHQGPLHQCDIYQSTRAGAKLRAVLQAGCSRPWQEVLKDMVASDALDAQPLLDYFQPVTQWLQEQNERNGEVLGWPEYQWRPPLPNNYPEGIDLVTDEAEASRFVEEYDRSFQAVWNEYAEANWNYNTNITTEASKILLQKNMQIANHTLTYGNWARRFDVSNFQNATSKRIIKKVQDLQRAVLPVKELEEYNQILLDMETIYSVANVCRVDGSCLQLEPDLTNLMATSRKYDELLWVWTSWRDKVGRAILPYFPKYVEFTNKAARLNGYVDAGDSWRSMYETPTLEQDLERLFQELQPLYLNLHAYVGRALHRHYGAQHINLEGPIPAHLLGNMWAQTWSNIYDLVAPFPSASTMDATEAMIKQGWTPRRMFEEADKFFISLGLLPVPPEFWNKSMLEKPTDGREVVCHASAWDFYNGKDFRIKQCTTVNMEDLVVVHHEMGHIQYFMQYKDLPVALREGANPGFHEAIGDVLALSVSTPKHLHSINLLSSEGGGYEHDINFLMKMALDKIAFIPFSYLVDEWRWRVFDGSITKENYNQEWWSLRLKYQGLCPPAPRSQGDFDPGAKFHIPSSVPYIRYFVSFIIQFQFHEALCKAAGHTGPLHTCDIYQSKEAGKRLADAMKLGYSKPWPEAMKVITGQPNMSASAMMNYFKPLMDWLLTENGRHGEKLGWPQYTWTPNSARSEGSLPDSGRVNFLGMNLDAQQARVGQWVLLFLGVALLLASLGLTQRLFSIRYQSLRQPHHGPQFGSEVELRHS
# Method in brief: (§2)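 ACE was partially purified from rabbit lung and incubated with the synthetic substrate Hip-His-Leu. The hippuric acid product was measured spectrophotometrically. IC50 was read graphically from a range of inhibitor concentrations within the assay's linear range. Each determination was done in duplicate and repeated once.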
# Rattus norvegicus [3] = test: Tested for percent inhibition of maximum angiotensin I (AI) pressor response in rats on oral administration of 300 mg/kg after 2 hr; assay type: functional
# Method in brief: (§3)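 Conscious catheterized SHR were prepared as for blood pressure recording. At set times after dosing, angiotensin I was injected intraarterially in 0.5 mL. The rise in arterial pressure was recorded and expressed as percent inhibition of the angiotensin I pressor response.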
# Rattus norvegicus [4] = test: Antihypertensive activity was measured in spontaneously hypertensive rat (SHR) by measuring the maximum blood pressure when administered orally at dose of 10 mg/kg after 4 hr; assay type: functional; conditions: route oral
# Method in brief: (§4)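 Conscious, fully ambulatory SHR (250–280 g) were fitted with an arterial catheter led through an infusion swivel inside a protective spring. After 24 h recovery from surgery, rats were housed singly. Mean arterial pressure was recorded continuously after dosing over a 6-h period, with later readings up to 24 h. Rats had chow and tap water freely under a 12-h light cycle.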
# Rattus norvegicus [5] = test: Antihypertensive activity was measured in spontaneously hypertensive rat (SHR) by measuring the blood pressure after 24 hours when administered orally at dose of 10 mg/kg; assay type: functional; conditions: route oral; method in brief: as §4
# [6] = biological target: T2, Angiotensin-converting enzyme; test: Tested for 50% inhibition of Angiotensin converting enzyme(ACE) obtained from rabbit lung (in vitro); Not active; method in brief: as §2
# Rattus norvegicus [7] = test: Tested for percent inhibition of maximum angiotensin I (AI) pressor response in rats on oral administration of 300 mg/kg after 0.5 hr; assay type: functional; method in brief: as §3
# Rattus norvegicus [8] = test: Antihypertensive activity was measured in spontaneously hypertensive rat (SHR) by measuring the blood pressure after 24 hours on interarterial administration at dose of 1 mg/kg; Not significant; assay type: functional, organism-based; parameters: dose 1 mg/kg; conditions: Artery; method in brief: as §4
# Rattus norvegicus [9] = test: Antihypertensive activity was measured in spontaneously hypertensive rat (SHR) by measuring the blood pressure on interarterial administration at dose of 1 mg/kg; Not significant; assay type: functional, organism-based; parameters: dose 1 mg/kg; conditions: Artery; method in brief: as §4
# Thromboxane-A synthase [10] = biological target: T1, Thromboxane-A synthase; test: Tested for 50% inhibition of thromboxane synthase (TxS) in human platelets (in vitro); method in brief: as §1
# Rattus norvegicus [11] = test: Tested for percent inhibition of maximum angiotensin I (AI) pressor response in rats on oral administration of 300 mg/kg after 6 hr; assay type: functional; method in brief: as §3
# Rattus norvegicus [12] = test: Antihypertensive activity was measured in spontaneously hypertensive rat (SHR) by measuring the blood pressure after 24 hours when administered orally at dose of 30 mg/kg; assay type: functional; conditions: route oral
# Method in brief: (§5)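 Conscious, unrestrained, fully ambulatory SHR (250–280 g) fed normal pellet chow with free access to tap water, on a 12-h light cycle. Oral dosing used a vehicle at 1 mL/kg po. The read-out was the change in mean arterial pressure from control.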
# Rattus norvegicus [13] = test: Antihypertensive activity was measured in spontaneously hypertensive rat (SHR) by measuring the maximum blood pressure when administered orally at dose of 30 mg/kg after 6 h; assay type: functional; conditions: route oral; method in brief: as §4
# Rattus norvegicus [14] = test: Tested for percent inhibition of maximum angiotensin I (AI) pressor response in rats on oral administration of 300 mg/kg after 5 hr; assay type: functional; method in brief: as §3
# Rattus norvegicus [15] = test: Antihypertensive activity was measured in spontaneously hypertensive rat (SHR) by measuring the maximum blood pressure when administered orally at dose of 10 mg/kg after 6 h; assay type: functional; conditions: route oral; method in brief: as §4
# Rattus norvegicus [16] = test: Antihypertensive activity was measured in spontaneously hypertensive rat (SHR) by measuring the maximum blood pressure when administered orally at dose of 10 mg/kg after 5 h; assay type: functional; conditions: route oral; method in brief: as §4
# Rattus norvegicus [17] = test: Antihypertensive activity was measured in spontaneously hypertensive rat (SHR) by measuring the blood pressure on interarterial administration at dose of 1 mg/kg after 5 h; assay type: functional, Artery; method in brief: as §4
# Rattus norvegicus [18] = test: Antihypertensive activity was measured in spontaneously hypertensive rat (SHR) by measuring the maximum blood pressure when administered orally at dose of 30 mg/kg after 4 h; assay type: functional; conditions: route oral; method in brief: as §4
# Rattus norvegicus [19] = test: Tested for percent inhibition of maximum angiotensin I (AI) pressor response in rats on oral administration of 300 mg/kg after 4 hr; assay type: functional; method in brief: as §3
# Rattus norvegicus [20] = species on record: Rattus norvegicus; conditions: 30 mg/kg
# Rattus norvegicus [21] = test: Antihypertensive activity was measured in spontaneously hypertensive rat (SHR) by measuring the blood pressure after 24 hours when administered orally at dose of 5 mg/kg; assay type: functional; conditions: route oral; method in brief: as §5
# Rattus norvegicus [22] = test: Antihypertensive activity was measured in spontaneously hypertensive rat (SHR) by measuring the maximum blood pressure when administered orally at dose of 5 mg/kg after 3 h; assay type: functional; conditions: route oral; method in brief: as §4
compound,measurement,setting,value
CCOC(=O)[C@H](CCc1ccccc1)N[C@H]1CCc2ccccc2N(CC(=O)O)C1=O [BENAZEPRIL],IC50,Thromboxane-A synthase [1],Not Active
same,IC50,[2],0.002 µM
NCCCC[C@H](N[C@@H]1CCc2ccccc2N(CC(=O)O)C1=O)C(=O)O,IC50,[2],0.007 µM
same,inhibition in vivo at 300 mg/kg,Rattus norvegicus [3],70%
same,Max delta BP,Rattus norvegicus [4],-30 mmHg
same,Delta blood pressure,Rattus norvegicus [5],-18 mmHg
Cn1c(-c2cccnc2)c(CCCCCC(=O)O)c2cc(Cl)ccc21,IC50,[6],Not Active
Cn1c(-c2cccnc2)c(CCCCCC(=O)NCCCC[C@H](N[C@@H]2CCc3ccccc3N(CC(=O)O)C2=O)C(=O)O)c2cc(Cl)ccc21,inhibition in vivo at 300 mg/kg,Rattus norvegicus [7],81%
same,IC50,[2],0.006 µM
same,Delta blood pressure,Rattus norvegicus [8],inactive
same,Max delta BP,Rattus norvegicus [9],inactive
same,IC50,Thromboxane-A synthase [10],0.004 µM
CNCCN(CCCC[C@H](N[C@H]1CCc2ccccc2N(CC(=O)[O-])C1=O)C(=O)[O-])C(=O)CCCCCc1c(-c2cccnc2)n(C)c2ccc(Cl)cc12.[Na+].[Na+],IC50,[2],0.01 µM
same,inhibition in vivo at 300 mg/kg,Rattus norvegicus [11],71%
same,Delta blood pressure,Rattus norvegicus [12],-20 mmHg
same,Max delta BP,Rattus norvegicus [13],-39 mmHg
same,IC50,Thromboxane-A synthase [10],0.018 µM
Cn1c(-c2cccnc2)c(CCCCCC(=O)NCCNCCCC[C@H](N[C@H]2CCc3ccccc3N(CC(=O)[O-])C2=O)C(=O)[O-])c2cc(Cl)ccc21.[K+].[K+],IC50,[2],0.004 µM
same,inhibition in vivo at 300 mg/kg,Rattus norvegicus [14],39%
same,Max delta BP,Rattus norvegicus [15],-38 mmHg
same,IC50,Thromboxane-A synthase [10],0.01 µM
same,Delta blood pressure,Rattus norvegicus [5],-23 mmHg
O=C(O)CN1C(=O)[C@@H](N[C@@H](CCc2ccccc2)C(=O)O)C[C@@H](O)c2ccccc21,IC50,Thromboxane-A synthase [1],Not Active
same,IC50,[2],0.008 µM
Cn1c(-c2cccnc2)c(CCCCCC(=O)N(CCO)CCCC[C@H](N[C@H]2CCc3ccccc3N(CC(=O)O)C2=O)C(=O)O)c2cc(Cl)ccc21,inhibition in vivo at 300 mg/kg,Rattus norvegicus [7],76%
same,IC50,[2],0.01 µM
same,Delta blood pressure,Rattus norvegicus [8],inactive
same,inhibition in vivo at 300 mg/kg,Rattus norvegicus [14],30%
same,Max delta BP,Rattus norvegicus [16],-42 mmHg
same,Max delta BP,Rattus norvegicus [17],-23 mmHg
same,Delta blood pressure,Rattus norvegicus [5],-30 mmHg
O=C(O)CN1C(=O)[C@@H](N[C@@H](CCCCNCCO)C(=O)O)CCc2ccccc21,Max delta BP,Rattus norvegicus [18],-28 mmHg
same,inhibition in vivo at 300 mg/kg,Rattus norvegicus [19],84%
same,IC50,Thromboxane-A synthase [1],Not Active
same,Delta blood pressure,Rattus norvegicus [20],inactive
same,IC50,[2],0.007 µM
Cc1c(-c2cccnc2)n(CCCCC(=O)O)c2ccccc12,IC50,[6],Not Active
Cc1c(-c2cccnc2)n(CCCCP(=O)(O)OC2CCc3ccccc3N(CC(=O)O)C2=O)c2ccccc12 (centres undefined),IC50,[2],0.03 µM
same,IC50,Thromboxane-A synthase [10],0.02 µM
"CCOC(=O)C(CCc1ccccc1)NC(C)C(=O)N1CCC[C@H]1C(=O)O (single isomer, unassigned)",IC50,Thromboxane-A synthase [1],Not Active
same,inhibition in vivo at 300 mg/kg,Rattus norvegicus [3],100%
same,Delta blood pressure,Rattus norvegicus [21],-17 mmHg
same,Max delta BP,Rattus norvegicus [22],-28 mmHg
Cc1c(-c2cccnc2)n(CCCCCCCC(=O)O[C@@H]2C[C@H](N[C@@H](CCc3ccccc3)C(=O)O)C(=O)N(CC(=O)O)c3ccccc32)c2ccccc12,IC50,[2],0.09 µM
same,IC50,Thromboxane-A synthase [10],0.02 µM
CC(=O)O[C@@H]1C[C@H](N[C@@H](CCc2ccccc2)C(=O)O)C(=O)N(CC(=O)O)c2ccccc21,IC50,[2],0.006 µM
CCOP(=O)(O)CCCCn1c(-c2cccnc2)c(C)c2ccccc21.Cl,IC50,[6],Not Active
same,IC50,Thromboxane-A synthase [10],0.009 µM
O=C(O)C(CCCCc1cccc2cncn12)CCC(=O)N1c2ccccc2C[C@H]1C(=O)O (some centres undefined),IC50,[2],0.02 µM
Cc1c(-c2cccnc2)n(CCCCP(=O)(O)O)c2ccccc12,IC50,[6],Not Active
same,IC50,Thromboxane-A synthase [10],0.1 µM
Cc1c(-c2cccnc2)n(CCCCCCCC(=O)O)c2ccccc12,IC50,[6],Not Active
O=C([O-])CN1C(=O)C(OP(=O)([O-])CCCCc2ccccc2)CCc2ccccc21.[Na+].[Na+] (centres undefined),IC50,Thromboxane-A synthase [1],Not Active
same,IC50,[2],0.02 µM
